Measurements: ChEMBL document CHEMBL3407418, “Fragment-based drug discovery of 2-thiazolidinones as BRD4 inhibitors: 2. Structure-based optimization” (J Med Chem, 2015)

How the values were obtained:
[1] = target: CYP2C19 (Homo sapiens, UniProt P33261); assay: Inhibition of CYP2C19 in human liver microsomes at 10 uM using mephenytoin substrate preincubated for 5 mins before NADPH addition and measured after 20 mins post NADPH addition; type: ADME; settings: probe mephenytoin
Method in brief: (§1)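 Human liver microsomes 0.2 mg/mL, 1 mmol NADPH, 100 mmol phosphate pH 7.4, probe cocktail (10 μM midazolam, 100 μM testosterone, 10 μM dextromethorphan, 20 μM diclofenac, 100 μM phenacetin, 100 μM mephenytoin), test compound 10 μM or PBS; organic solvent <1%. 5 min preincubation at 37 °C, NADPH-generating system start, 20 min reaction; inhibition from metabolite formation relative to PBS.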

[2] = target: T1, CYP3A4 (Homo sapiens, UniProt P08684); assay: Inhibition of CYP3A4 in human liver microsomes at 10 uM using midazolam substrate preincubated for 5 mins before NADPH addition and measured after 20 mins post NADPH addition; type: ADME; settings: probe midazolam; method in brief: as §1
[3] = target: Bromodomain-containing protein 4 (Homo sapiens, UniProt O60885); assay: Inhibition of BRD4(1) (unknown origin) incubated for 4 hrs by (+)-JQ1 fluorescent ligand based fluorescence anisotrophy
[4] = system: MV4-11; assay: Growth inhibition of human MV4-11 cells after 72 hrs by CellTiter-Glo luminescent cell viability assay; settings: MV4-11, 72 h
[5] = target: T1, CYP3A4; assay: Inhibition of CYP3A4 in human liver microsomes at 10 uM preincubated for 5 mins before NADPH addition and measured after 20 mins post NADPH addition; type: ADME
[6] = target: Histone acetyltransferase p300 (Homo sapiens) (UniProt Q09472); assay: Binding affinity to EP300 (unknown origin) assessed as increase in protein melting temperature at 50 umol by real-time PCR system based thermal shift assay
Method in brief: (§2)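 Bromodomain proteins in 10 mmol HEPES pH 7.5, 500 mmol NaCl at 75 μg/mL final; compound at 50 µmol final; SYPRO Orange probe at 1:1000. Four replicates per protein mixture. Melt curve read on a real-time PCR instrument, heating 25 °C to 99 °C at 1 °C/min under continuous fluorescence reading; binding taken as the rise in protein melting temperature.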

[7] = target: Bromodomain-containing protein 2 (Homo sapiens) (UniProt P25440); assay: Binding affinity to BRD2(1) (unknown origin) assessed as increase in protein melting temperature at 50 umol by real-time PCR system based thermal shift assay; method in brief: as §2
[8] = target: T2, CYP1A2 (Homo sapiens, UniProt P05177); assay: Inhibition of CYP1A2 in human liver microsomes at 10 uM using phenacetin substrate preincubated for 5 mins before NADPH addition and measured after 20 mins post NADPH addition; type: ADME; settings: probe phenacetin; method in brief: as §1
T2 sequence (P05177 whole entry): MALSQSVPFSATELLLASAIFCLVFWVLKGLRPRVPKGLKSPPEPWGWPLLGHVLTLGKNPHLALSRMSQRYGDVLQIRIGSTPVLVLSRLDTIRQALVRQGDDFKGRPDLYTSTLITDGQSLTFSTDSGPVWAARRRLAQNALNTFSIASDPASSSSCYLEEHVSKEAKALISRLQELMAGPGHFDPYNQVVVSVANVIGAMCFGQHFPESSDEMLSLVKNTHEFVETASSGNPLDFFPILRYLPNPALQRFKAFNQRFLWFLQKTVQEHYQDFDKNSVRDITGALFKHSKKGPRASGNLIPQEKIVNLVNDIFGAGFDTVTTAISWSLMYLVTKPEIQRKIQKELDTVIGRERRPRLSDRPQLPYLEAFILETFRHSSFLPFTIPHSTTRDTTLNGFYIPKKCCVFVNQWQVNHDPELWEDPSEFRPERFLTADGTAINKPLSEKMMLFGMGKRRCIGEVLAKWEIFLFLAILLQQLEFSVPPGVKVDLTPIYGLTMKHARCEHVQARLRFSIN

[9] = target: T3, ATPase family AAA domain-containing protein 2 (Homo sapiens) (UniProt Q6PL18); assay: Binding affinity to ATAD2 (unknown origin) assessed as increase in protein melting temperature at 50 umol by real-time PCR system based thermal shift assay; method in brief: as §2
T3 sequence (whole entry): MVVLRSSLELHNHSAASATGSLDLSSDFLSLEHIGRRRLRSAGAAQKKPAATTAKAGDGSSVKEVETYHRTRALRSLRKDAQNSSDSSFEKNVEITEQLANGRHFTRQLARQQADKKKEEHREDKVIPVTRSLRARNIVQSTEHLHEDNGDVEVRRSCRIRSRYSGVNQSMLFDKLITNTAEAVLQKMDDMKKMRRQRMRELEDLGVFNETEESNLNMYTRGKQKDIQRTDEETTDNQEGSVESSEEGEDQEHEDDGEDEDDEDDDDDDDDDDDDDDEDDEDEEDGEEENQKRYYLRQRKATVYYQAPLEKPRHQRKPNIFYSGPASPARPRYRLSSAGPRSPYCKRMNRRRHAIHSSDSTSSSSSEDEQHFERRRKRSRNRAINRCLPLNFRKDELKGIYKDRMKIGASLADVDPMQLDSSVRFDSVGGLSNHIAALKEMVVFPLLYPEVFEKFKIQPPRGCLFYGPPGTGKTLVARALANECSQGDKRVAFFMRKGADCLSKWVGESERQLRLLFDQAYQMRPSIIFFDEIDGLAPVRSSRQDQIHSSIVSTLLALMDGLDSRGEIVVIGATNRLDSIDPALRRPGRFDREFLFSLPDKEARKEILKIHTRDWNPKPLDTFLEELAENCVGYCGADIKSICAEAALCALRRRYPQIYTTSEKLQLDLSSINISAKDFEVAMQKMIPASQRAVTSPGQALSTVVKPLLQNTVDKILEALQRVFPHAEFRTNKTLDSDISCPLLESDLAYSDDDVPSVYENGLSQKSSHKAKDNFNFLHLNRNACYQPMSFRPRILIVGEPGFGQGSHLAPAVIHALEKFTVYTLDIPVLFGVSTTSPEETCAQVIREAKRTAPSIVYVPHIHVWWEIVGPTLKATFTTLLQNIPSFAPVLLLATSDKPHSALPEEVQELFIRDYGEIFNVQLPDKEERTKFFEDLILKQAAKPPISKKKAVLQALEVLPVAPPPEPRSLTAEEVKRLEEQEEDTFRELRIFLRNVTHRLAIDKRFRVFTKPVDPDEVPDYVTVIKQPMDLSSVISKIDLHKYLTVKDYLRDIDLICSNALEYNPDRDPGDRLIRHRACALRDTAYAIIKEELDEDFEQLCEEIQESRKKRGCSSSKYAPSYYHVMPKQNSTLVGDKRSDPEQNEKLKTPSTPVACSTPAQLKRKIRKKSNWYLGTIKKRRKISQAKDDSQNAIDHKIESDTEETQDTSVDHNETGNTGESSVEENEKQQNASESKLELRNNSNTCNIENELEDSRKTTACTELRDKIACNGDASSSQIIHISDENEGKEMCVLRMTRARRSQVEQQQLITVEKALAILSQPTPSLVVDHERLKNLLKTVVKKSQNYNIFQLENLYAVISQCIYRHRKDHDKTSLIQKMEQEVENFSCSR

[10] = Growth inhibition of human MM1S cells after 72 hrs by CellTiter-Glo luminescent cell viability assay; settings: MM1.S

CYP2C19, sequence (P33261 whole entry): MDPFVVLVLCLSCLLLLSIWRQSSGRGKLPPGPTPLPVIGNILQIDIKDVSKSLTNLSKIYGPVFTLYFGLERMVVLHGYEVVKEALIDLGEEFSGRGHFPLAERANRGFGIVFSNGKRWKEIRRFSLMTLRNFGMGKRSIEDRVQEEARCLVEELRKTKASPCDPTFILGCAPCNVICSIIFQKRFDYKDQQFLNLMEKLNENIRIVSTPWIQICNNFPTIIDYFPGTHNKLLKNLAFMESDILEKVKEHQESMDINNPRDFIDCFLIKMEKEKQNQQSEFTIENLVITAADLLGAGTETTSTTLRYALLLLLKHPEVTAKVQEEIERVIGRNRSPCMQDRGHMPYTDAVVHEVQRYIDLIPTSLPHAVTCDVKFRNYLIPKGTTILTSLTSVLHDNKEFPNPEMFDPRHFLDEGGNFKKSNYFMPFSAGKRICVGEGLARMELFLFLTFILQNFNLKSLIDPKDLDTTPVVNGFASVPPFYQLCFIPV
Bromodomain-containing protein 2 (Homo sapiens), sequence (P25440 whole entry, looked up): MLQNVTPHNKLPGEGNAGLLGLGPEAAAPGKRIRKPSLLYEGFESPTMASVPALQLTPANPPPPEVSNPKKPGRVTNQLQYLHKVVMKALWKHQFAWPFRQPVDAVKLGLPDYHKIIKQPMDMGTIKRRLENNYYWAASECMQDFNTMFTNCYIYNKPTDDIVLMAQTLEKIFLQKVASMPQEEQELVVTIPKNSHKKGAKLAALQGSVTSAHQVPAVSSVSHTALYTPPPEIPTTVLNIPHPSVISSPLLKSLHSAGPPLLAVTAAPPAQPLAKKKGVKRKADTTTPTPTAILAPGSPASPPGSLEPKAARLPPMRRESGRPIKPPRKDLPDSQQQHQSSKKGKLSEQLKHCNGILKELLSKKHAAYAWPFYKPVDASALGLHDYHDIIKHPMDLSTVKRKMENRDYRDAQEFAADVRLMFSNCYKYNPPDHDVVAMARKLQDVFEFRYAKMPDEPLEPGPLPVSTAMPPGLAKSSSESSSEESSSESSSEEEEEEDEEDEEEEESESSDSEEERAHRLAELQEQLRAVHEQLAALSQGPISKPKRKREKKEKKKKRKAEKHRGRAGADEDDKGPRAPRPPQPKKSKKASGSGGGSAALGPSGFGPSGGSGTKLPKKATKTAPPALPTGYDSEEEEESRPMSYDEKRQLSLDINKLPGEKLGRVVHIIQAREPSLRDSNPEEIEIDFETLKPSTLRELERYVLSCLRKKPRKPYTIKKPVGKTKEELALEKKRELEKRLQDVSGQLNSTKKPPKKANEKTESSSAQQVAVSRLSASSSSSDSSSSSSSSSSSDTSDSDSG
T1 sequence (P08684 whole entry): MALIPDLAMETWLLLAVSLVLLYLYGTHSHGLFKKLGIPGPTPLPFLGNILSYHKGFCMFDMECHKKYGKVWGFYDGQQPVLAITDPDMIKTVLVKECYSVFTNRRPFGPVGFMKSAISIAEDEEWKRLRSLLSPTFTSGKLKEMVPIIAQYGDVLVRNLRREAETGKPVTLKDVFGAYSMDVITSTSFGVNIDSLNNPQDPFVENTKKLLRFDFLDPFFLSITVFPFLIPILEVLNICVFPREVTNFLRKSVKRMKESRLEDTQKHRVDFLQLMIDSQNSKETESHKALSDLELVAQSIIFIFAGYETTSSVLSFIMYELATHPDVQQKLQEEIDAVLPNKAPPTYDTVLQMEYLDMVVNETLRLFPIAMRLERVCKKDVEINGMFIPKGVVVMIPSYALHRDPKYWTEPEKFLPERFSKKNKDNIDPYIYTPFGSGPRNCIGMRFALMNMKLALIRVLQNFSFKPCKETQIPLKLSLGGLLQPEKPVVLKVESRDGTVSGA
Histone acetyltransferase p300 (Homo sapiens), sequence (Q09472 whole entry): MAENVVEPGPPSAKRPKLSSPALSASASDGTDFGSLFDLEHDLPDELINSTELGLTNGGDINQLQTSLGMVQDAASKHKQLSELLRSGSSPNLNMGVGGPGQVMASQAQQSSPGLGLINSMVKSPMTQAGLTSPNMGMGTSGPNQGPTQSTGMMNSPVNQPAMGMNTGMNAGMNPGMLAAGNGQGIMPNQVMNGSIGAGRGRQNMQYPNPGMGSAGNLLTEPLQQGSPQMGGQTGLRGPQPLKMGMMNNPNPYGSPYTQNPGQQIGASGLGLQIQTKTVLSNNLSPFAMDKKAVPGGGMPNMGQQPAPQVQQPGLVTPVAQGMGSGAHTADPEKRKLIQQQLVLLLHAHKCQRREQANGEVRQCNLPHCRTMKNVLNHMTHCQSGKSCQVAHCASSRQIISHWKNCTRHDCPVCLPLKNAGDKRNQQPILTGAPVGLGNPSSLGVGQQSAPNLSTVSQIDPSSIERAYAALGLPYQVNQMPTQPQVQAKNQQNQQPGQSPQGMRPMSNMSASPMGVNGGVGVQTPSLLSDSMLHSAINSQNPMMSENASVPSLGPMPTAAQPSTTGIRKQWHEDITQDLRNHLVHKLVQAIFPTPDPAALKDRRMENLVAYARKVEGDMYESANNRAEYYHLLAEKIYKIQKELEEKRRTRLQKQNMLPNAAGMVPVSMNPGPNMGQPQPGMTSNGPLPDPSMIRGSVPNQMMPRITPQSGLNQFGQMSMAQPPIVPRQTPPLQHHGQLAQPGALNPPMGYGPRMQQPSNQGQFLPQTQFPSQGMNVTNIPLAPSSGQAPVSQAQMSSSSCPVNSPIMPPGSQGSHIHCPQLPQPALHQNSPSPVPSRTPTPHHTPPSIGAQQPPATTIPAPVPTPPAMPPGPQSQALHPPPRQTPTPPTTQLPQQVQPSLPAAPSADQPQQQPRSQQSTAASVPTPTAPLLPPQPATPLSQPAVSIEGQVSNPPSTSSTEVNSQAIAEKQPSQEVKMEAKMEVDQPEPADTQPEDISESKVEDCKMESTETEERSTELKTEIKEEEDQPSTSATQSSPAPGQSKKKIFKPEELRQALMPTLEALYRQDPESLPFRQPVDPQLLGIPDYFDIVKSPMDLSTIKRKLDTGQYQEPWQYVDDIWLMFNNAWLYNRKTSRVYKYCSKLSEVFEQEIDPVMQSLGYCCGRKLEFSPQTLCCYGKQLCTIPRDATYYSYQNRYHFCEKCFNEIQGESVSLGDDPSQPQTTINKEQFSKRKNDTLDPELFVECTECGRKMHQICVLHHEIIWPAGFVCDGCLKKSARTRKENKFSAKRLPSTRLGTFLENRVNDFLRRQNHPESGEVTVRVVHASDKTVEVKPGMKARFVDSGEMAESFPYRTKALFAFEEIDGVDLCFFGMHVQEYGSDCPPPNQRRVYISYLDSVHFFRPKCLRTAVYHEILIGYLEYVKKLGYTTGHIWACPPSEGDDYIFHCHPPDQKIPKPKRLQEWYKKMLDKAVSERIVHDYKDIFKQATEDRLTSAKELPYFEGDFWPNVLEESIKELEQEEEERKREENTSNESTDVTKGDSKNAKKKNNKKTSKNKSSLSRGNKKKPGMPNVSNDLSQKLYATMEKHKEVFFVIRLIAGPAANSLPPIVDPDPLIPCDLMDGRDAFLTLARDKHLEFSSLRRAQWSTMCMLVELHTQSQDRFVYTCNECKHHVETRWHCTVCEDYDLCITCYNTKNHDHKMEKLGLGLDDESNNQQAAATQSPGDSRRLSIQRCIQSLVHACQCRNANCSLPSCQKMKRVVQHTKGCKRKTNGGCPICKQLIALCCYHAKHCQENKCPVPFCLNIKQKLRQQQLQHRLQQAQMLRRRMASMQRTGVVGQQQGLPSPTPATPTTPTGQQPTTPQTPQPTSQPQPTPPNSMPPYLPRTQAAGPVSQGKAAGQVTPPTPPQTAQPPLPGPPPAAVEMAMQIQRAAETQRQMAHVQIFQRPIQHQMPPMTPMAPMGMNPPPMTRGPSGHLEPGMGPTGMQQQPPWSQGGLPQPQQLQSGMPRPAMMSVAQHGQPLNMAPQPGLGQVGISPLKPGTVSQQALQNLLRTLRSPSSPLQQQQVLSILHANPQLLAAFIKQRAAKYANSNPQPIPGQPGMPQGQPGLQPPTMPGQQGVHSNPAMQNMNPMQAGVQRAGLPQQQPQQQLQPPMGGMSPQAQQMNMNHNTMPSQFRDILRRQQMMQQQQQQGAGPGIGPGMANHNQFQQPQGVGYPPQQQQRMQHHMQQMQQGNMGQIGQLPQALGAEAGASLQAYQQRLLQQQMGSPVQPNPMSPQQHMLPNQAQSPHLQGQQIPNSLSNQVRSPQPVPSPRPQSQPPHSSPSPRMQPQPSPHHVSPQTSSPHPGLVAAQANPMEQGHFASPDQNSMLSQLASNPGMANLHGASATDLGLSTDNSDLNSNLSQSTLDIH

inhibition at 20 min, 10 µM [1]	inhibition at 20 min, 10 µM [2]	IC50 [3]	IC50 [4]	inhibition at 20 min, 10 µM [5]	ΔTm [6]	ΔTm [7]	inhibition at 20 min, 10 µM [8]	ΔTm [9]	IC50 [10]	Compound
3%	42%	140 nM	184 nM	46%	0.19 °C	5.04 °C	17%	2.7 °C	570 nM	Cc1c(N)cc(-c2csc(=O)[nH]2)cc1S(=O)(=O)NC1CCCC1
32%	14%	60 nM	228 nM	21%	-0.54 °C	5.63 °C	29%	3.55 °C	1060 nM	O=C(Nc1cc(-c2csc(=O)[nH]2)cc(S(=O)(=O)NC2CCCC2)c1)C1CC1
28%	42%	60 nM	141 nM	53%	-1.01 °C	5.92 °C	47%	3.42 °C	999 nM	Cc1c(Br)cc(-c2csc(=O)[nH]2)cc1S(=O)(=O)NC1CCCC1
57%	70%	120 nM	289 nM	82%	-0.08 °C	4.06 °C	22%	3.28 °C	793 nM	Nc1ccc(-c2csc(=O)[nH]2)cc1S(=O)(=O)NC1CCCC1
45%	62%	220 nM	459 nM	68%	-0.17 °C	3.47 °C	52%	1.44 °C	1900 nM	Cc1ccc(-c2csc(=O)[nH]2)cc1S(=O)(=O)NC1CCCC1
26%	20%	760 nM	547 nM	30%	0.49 °C	2.82 °C	3%	1.36 °C	2420 nM	COc1ccc(-c2csc(=O)[nH]2)cc1S(=O)(=O)NC1CCCC1
